The nature of assay [1]: Binding affinity to His-TEV-tagged VHL (54 to 213 residues) (unknown origin)/Elongin B (1 to 118 residues)/Elongin C (1 to 96 residues) expressed in Escherichia coli BL21(DE3) by FP assay. The arrangement: species or system Homo sapiens. In a few lines: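 Competitive FP. Tracer is a fluorescent VHL ligand (Kd 2.3 nM). VHL–ElonginB/C complex and tracer each at 5 nM final, preincubated. Compound in DMSO (5 µL into 95 µL) for 60 min at room temperature with shaking. Ex 485/em 530 nm. IC50 by nonlinear regression; Ki from probe KD and protein/probe concentrations. Duplicate, three independent experiments.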

Assay [2] deals with T1, von Hippel-Lindau disease tumor suppressor/Estrogen receptor/Cullin-2 (Homo sapiens, UniProt P03372+P40337+Q13617). The assay can be described thus: Protac activity against VHL/cullin2/ERalpha in human MCF7 cells assessed as ERalpha degradation by measuring ER protein/GADPH ratio at 1 nM after 4 hrs by Western blot analysis relative to control. Format: cell-based. In a few lines: (§1)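 MCF-7 cells (DMEM, 10% FBS, passages 3−8) exposed 4 h. Lysed in RIPA with protease inhibitors; equal protein on 10% SDS-PAGE, PVDF, anti-ERα blot. Membranes stripped and reprobed for GAPDH. ERα/GAPDH ratio normalized to DMSO = 100; DC50 from densitometry of the dose series.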

Assay [3] addresses T1, von Hippel-Lindau disease tumor suppressor/Estrogen receptor/Cullin-2. As to the kind of experiment: Protac activity against VHL/cullin2/ERalpha in human MCF7 cells assessed as ERalpha degradation by measuring ER protein/GADPH ratio at 100 nM after 4 hrs by Western blot analysis relative to control. Format: cell-based. In a few lines:
as §1

For assay [4] the target is unchanged. As to the kind of experiment: Protac activity against VHL/cullin2/ERalpha in human MCF7 cells assessed as ERalpha degradation by measuring ER protein/GADPH ratio at 10 nM after 4 hrs by Western blot analysis relative to control. Format: cell-based. In short, it runs like this: as §1
Assay [5] shares this target. The assay can be described thus: Protac activity against VHL/cullin2/ERalpha in human MCF7 cells assessed as ERalpha degradation by measuring ER protein/GADPH ratio at 1000 nM after 4 hrs by Western blot analysis relative to control. The format is cell-based. In short, it runs like this: as §1
The test system of assay [6] is MCF7. As to the kind of experiment: Inhibition of cell growth in human MCF7 cells after 4 days by wst-8-based colorimetric analysis. Format: functional. The conditions noted are these: MCF7, 96 h. In a few lines:
(§2)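 Cells seeded at 1500/well overnight, then exposed to graded compound doses for 4 days. Growth read by colorimetric WST-8 assay. GI50 from fitted curves. MCF-7 cells were kept in DMEM, 10% FBS, passages 3−8; human mammary epithelial cells were run the same way.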

For assay [7], the system named is MCF7. As to the kind of experiment: Inhibition of cell growth in human MCF7 cells after 4 days by wst-8-based colorimetric analysis relative to control. The format is functional. In a few lines:
as §2

Assay [8] relates to MCF7. The assay can be described thus: Antiproliferative activity against human MCF7 cells at 10 to 300 nM after 5 days by crystal violet staining based assay. Format: functional, cell-based. In a few lines:
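MCF-7 cells in DMEM with 10% FBS and penicillin/streptomycin, passages 3−8, exposed to compounds at 10, 100 and 300 nM for 5 days, then fixed and stained with crystal violet.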

The target of assay [9] is T2, Protein cereblon/Estrogen receptor/Cullin-4A (Homo sapiens) (UniProt P03372+Q96SW2+Q13619). The assay can be described thus: Protac activity against cereblon/cullin 4A/ERalpha in human MCF7 cells assessed as ERalpha degradation by measuring ER protein/GADPH ratio at 100 nM after 4 hrs by Western blot analysis relative to control. Format: cell-based. In a few lines: as §1

For assay [10], the target named is T2, Protein cereblon/Estrogen receptor/Cullin-4A (Homo sapiens). As to the kind of experiment: Protac activity against cereblon/cullin 4A/ERalpha in human MCF7 cells assessed as ERalpha degradation by measuring ER protein/GADPH ratio at 10 nM after 4 hrs by Western blot analysis relative to control. Format: cell-based. In a few lines: as §1
Assay [11] shares this target. The assay can be described thus: Protac activity against cereblon/cullin 4A/ERalpha in human MCF7 cells assessed as ERalpha degradation by measuring ER protein/GADPH ratio at 1 nM after 4 hrs by Western blot analysis relative to control. The format is cell-based. In short, it runs like this:
as §1

Assay [12] shares this target. As to the kind of experiment: Protac activity against cereblon/cullin 4A/ERalpha in human MCF7 cells assessed as ERalpha degradation by measuring ER protein/GADPH ratio at 1000 nM after 4 hrs by Western blot analysis relative to control. Format: cell-based. In short, it runs like this:
as §1

Assay [13] addresses T1, von Hippel-Lindau disease tumor suppressor/Estrogen receptor/Cullin-2. As to the kind of experiment: Protac activity against VHL/cullin2/ERalpha in human MCF7 cells assessed as ERalpha degradation by measuring reduction in ER protein level pre-treated with raloxifene for 2 hrs followed by compound exposure at 30 nM for 4 hrs by Western blot analysis. The format is cell-based.

Structures are written as SMILES. The source made the active and inactive calls. No cut-off for these calls is given here.

T1 sequence (P03372 whole entry, looked up): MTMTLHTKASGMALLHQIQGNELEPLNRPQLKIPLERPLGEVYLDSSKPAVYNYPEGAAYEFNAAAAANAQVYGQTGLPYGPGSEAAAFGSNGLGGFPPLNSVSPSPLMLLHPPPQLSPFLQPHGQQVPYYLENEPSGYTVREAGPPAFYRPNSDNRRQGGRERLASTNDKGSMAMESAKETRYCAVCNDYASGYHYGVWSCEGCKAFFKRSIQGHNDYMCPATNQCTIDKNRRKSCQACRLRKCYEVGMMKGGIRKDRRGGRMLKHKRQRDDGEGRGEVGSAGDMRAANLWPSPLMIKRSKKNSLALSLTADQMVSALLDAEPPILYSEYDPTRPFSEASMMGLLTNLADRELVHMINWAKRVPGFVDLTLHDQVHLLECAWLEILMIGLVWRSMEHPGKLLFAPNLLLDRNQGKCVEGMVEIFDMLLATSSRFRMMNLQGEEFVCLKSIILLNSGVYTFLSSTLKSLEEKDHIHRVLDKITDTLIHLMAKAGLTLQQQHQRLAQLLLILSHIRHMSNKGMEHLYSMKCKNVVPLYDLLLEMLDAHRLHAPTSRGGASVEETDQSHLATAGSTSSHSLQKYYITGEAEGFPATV
T1 sequence (P40337 whole entry, looked up): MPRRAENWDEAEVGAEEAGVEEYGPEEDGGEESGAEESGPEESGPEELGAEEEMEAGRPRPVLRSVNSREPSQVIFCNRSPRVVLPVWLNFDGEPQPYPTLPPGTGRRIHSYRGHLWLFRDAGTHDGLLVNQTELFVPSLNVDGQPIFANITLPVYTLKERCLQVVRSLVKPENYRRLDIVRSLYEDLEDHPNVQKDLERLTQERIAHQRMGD
T1 sequence (Q13617 whole entry, looked up): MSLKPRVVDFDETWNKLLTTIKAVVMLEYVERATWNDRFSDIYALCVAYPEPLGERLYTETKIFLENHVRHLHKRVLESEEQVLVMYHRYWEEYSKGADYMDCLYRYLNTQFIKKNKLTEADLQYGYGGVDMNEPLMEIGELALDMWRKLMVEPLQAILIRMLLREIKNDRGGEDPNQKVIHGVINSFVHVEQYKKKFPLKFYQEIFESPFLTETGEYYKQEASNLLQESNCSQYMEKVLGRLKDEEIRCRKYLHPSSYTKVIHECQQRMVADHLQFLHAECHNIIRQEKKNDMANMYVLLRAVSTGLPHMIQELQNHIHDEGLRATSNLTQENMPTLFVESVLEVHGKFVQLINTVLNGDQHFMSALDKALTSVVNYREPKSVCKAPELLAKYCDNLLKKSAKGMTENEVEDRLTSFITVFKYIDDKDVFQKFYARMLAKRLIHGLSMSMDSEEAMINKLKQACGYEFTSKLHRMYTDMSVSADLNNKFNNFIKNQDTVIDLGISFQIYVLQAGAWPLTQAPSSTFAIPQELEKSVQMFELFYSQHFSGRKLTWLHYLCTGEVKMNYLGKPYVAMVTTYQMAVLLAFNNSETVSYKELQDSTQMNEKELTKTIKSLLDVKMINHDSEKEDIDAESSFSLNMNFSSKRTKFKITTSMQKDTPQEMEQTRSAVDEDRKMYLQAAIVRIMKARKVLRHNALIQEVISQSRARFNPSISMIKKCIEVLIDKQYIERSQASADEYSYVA
T2 sequence (P03372 whole entry, looked up): as the sequence (P03372 whole entry, looked up) above
T2 sequence (Q13619 whole entry, looked up): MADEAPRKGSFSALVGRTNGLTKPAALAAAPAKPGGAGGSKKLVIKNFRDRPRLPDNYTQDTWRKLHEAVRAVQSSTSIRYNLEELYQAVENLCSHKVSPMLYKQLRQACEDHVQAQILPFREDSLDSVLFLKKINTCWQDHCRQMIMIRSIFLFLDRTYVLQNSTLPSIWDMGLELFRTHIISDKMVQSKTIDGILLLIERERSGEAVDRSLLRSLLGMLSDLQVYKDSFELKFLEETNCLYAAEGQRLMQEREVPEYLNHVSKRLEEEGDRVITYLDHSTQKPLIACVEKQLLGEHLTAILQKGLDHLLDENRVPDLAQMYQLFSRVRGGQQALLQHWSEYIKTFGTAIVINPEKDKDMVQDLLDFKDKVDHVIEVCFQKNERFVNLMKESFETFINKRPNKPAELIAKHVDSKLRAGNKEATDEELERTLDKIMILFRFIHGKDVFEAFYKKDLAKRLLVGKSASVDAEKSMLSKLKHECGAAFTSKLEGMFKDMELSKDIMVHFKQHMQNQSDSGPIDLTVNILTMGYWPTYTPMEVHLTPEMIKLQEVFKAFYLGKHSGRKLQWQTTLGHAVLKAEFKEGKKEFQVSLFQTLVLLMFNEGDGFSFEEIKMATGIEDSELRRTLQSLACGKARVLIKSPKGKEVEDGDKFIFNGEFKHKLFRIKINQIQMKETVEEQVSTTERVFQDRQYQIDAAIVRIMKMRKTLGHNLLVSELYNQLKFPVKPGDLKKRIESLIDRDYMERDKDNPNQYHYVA
T2 sequence (Q96SW2 whole entry, looked up): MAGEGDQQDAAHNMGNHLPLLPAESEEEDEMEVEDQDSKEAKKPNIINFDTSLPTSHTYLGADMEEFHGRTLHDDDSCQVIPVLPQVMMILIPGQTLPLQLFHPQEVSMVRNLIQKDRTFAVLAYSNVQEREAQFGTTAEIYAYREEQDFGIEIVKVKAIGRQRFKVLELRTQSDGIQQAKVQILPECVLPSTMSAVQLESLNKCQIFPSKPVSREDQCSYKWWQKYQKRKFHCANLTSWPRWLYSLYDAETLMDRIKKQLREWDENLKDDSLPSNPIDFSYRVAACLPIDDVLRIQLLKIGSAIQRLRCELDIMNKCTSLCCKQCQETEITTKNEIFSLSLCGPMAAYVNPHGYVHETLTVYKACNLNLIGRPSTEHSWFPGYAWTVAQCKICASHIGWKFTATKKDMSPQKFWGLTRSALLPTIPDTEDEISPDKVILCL

The compound `CC(=O)N[C@H](C(=O)N1C[C@H](O)C[C@H]1C(=O)N[C@@H](C)c1ccc(C(C)(C)C)cc1)C(C)(C)C` showed a half-maximal inhibitory concentration (IC50) in [1] of 58900 nM.

For the compound `CCN(CCOCCOCCOCCC(=O)N[C@H](C(=O)N1C[C@H](O)C[C@H]1C(=O)N[C@@H](C)c1ccc(-c2scnc2C)cc1)C(C)(C)C)CCOc1ccc(C(=O)c2c(-c3ccc(O)cc3)sc3cc(O)ccc23)cc1`, the Ratio in [2] worked out at 101; in assay [3] it was 0.4; in assay [4], 0.6; in [5], 67.

In the case of `CC(=O)N[C@H](C(=O)N1C[C@H](O)C[C@H]1C(=O)N[C@@H](C)c1ccc(-c2scnc2C)cc1)C(C)(C)C`, the IC50 in [1] turned out to be 196 nM.

In [1], `CC(=O)N[C@H](C(=O)N1C[C@H](O)C[C@H]1C(=O)N[C@@H](C)c1ccc(C(C)C)cc1)C(C)(C)C` came in with a half-inhibitory concentration (IC50) of 41000 nM.

Compound `C[C@]12CC[C@@H]3c4ccc(O)cc4C[C@@H](CCCCCCCCC[S+]([O-])CCCC(F)(F)C(F)(F)F)[C@H]3[C@@H]1CC[C@@H]2O` (some centres undefined) [FULVESTRANT] gave a GI50 in assay [6] of 0.17 nM. This compound also gave an Imax in assay [7] of 43.8%. Also, the outcome in assay [8] was Active.

Consider `C#Cc1ccc([C@H](C)NC(=O)[C@@H]2C[C@@H](O)CN2C(=O)[C@@H](NC(C)=O)C(C)(C)C)cc1`, for which the IC50 in [1] stood at 879 nM.

As to `CCN(CCCCCCC#Cc1cccc2c1CN(C1CCC(=O)NC1=O)C2=O)CCOc1ccc(C(=O)c2c(-c3ccc(O)cc3)sc3cc(O)ccc23)cc1` (centres undefined), the Ratio in assay [9] stood at 160; in assay [10] it was 135; in assay [11], 143; in assay [12], 174.

As for `CCN(CCOCCOCC(=O)N[C@H](C(=O)N1C[C@H](O)C[C@H]1C(=O)N[C@@H](C)c1ccc(-c2scnc2C)cc1)C(C)(C)C)CCOc1ccc(C(=O)c2c(-c3ccc(O)cc3)sc3cc(O)ccc23)cc1`, the Ratio in assay [2] turned out to be 94; in assay [3], 0.4; in assay [4] it was 0.4.

Take `CCN(CCCCCCCC(=O)N[C@H](C(=O)N1C[C@H](O)C[C@H]1C(=O)N[C@@H](C)c1ccc(C2CC2)cc1)C(C)(C)C)CCOc1ccc(C(=O)c2c(-c3ccc(O)cc3)sc3cc(O)ccc23)cc1`: the Ratio in [2] amounted to 130; in [3], 70; in assay [4], 75.

`CCN(CCCCCCCC(=O)N[C@H](C(=O)N1C[C@H](O)C[C@H]1C(=O)N[C@@H](C)c1ccc(-c2scnc2C)cc1)C(C)(C)C)CCOc1ccc(Cn2c(-c3ccc(O)cc3)c(C)c3cc(O)ccc32)cc1`: the Ratio amounted to 74 in assay [2], 0.2 in [3] and 10 in assay [4].

Regarding `CC(C)C[C@H](NC(=O)[C@H](CCc1ccccc1)NC(=O)CN1CCOCC1)C(=O)N[C@@H](Cc1ccccc1)C(=O)N[C@@H](CC(C)C)C(=O)[C@@]1(C)CO1`, the result in assay [13] was inactive.

As to `CCN(CCCCCCCCCC(=O)N[C@H](C(=O)N1C[C@H](O)C[C@H]1C(=O)N[C@@H](C)c1ccc(-c2scnc2C)cc1)C(C)(C)C)CCOc1ccc(C(=O)c2c(-c3ccc(O)cc3)sc3cc(O)ccc23)cc1`, the Ratio stood at 25 in assay [2], 0.3 in assay [3] and 0.4 in assay [4].

`CC(=O)N[C@H](C(=O)N1C[C@H](O)C[C@H]1C(=O)N[C@@H](C)c1ccc(Cl)cc1)C(C)(C)C` registered a half-maximal inhibitory concentration (IC50) in [1] of 7870 nM.

`CCN(CCCCCCC(=O)N[C@H](C(=O)N1C[C@H](O)C[C@H]1C(=O)N[C@@H](C)c1ccc(-c2scnc2C)cc1)C(C)(C)C)CCOc1ccc(C(=O)c2c(-c3ccc(O)cc3)sc3cc(O)ccc23)cc1`: the values for the Ratio in [2], in assay [3] and in [4] were 32, 6 and 8, respectively.

In assay [1], `CC(=O)N[C@H](C(=O)N1C[C@H](O)C[C@H]1C(=O)N[C@@H](C)c1ccc(C2CC2)cc1)C(C)(C)C` returned a concentration for half-maximal inhibition (IC50) of 6110 nM.

`CCNCCc1ccc(CN(CC)c2cc(OC)ccc2[C@@H]2CCc3cc(O)ccc3C2)cc1` [ELACESTRANT]: the Ratio in [2] is 89; in assay [3], 159; in assay [4], 171. The compound further registered a concentration for 50% growth inhibition (GI50) in assay [6] of 0.028 nM. The compound further gave an Imax in [7] of 25.7%.

Take `CCC(=C(c1ccccc1)c1ccc(OCCN(CC)CCCCCCCC(=O)N[C@H](C(=O)N2C[C@H](O)C[C@H]2C(=O)N[C@@H](C)c2ccc(-c3scnc3C)cc2)C(C)(C)C)cc1)c1ccccc1`: the Ratio in assay [2] stood at 103; in assay [3] it was 2.4; in assay [4], 97.

For the compound `Cc1ncsc1-c1ccc([C@H](C)NC(=O)[C@@H]2C[C@@H](O)CN2C(=O)[C@@H](NC(=O)CCCCCCCN(C)CCOc2ccc(C(=O)c3c(-c4ccc(O)cc4)sc4cc(O)ccc34)cc2)C(C)(C)C)cc1`, the Ratio in assay [2] was found to be 27; in [3], 46; in assay [4] it was 153.

For `CCN(CCCCCCCC(=O)N[C@H](C(=O)N1C[C@H](O)C[C@H]1C(=O)N[C@@H](C)c1ccc(Cl)cc1)C(C)(C)C)CCOc1ccc(C(=O)c2c(-c3ccc(O)cc3)sc3cc(O)ccc23)cc1`, the results for the Ratio in assay [2], in [3] and in assay [4] were 99, 79 and 87, respectively.

As for `Cc1ncsc1-c1ccc([C@H](C)NC(=O)[C@@H]2C[C@@H](O)CN2C(=O)[C@@H](NC(=O)CCCCCCCN(CCOc2ccc(C(=O)c3c(-c4ccc(O)cc4)sc4cc(O)ccc34)cc2)C(C)(C)C)C(C)(C)C)cc1`, the Ratio came to 21 in [2], 0 in [3] and 0.2 in assay [4].

Take `CCN(CCCCc1cnn(CC(=O)N[C@H](C(=O)N2C[C@H](O)C[C@H]2C(=O)N[C@@H](C)c2ccc(-c3scnc3C)cc2)C(C)(C)C)c1)CCOc1ccc(C(=O)c2c(-c3ccc(O)cc3)sc3cc(O)ccc23)cc1`: the Ratio was 99 in [2], 12 in assay [3] and 20 in [4].

Take `O=C(c1ccc(OCCN2CCCCC2)cc1)c1c(-c2ccc(O)cc2)sc2cc(O)ccc12` [RALOXIFENE]: the GI50 in assay [6] was determined as 0.079 nM. Further, the Imax in assay [7] is 34%. In addition, the outcome in assay [8] was Active.

Turning to `CCN(CCOCCOCCOCC#Cc1cccc2c1CN(C1CCC(=O)NC1=O)C2=O)CCOc1ccc(C(=O)c2c(-c3ccc(O)cc3)sc3cc(O)ccc23)cc1` (centres undefined), the Ratio in assay [9] was 146; in assay [10], 149; in assay [11], 124; in assay [12], 165.

As to `CCN(CCCCCCCC(=O)N[C@H](C(=O)N1C[C@H](O)C[C@H]1C(=O)N[C@@H](C)c1ccc(-c2scnc2C)cc1)C(C)(C)C)CCOc1ccc(C(=O)c2c(-c3ccc(O)cc3)sc3cc(O)ccc23)cc1`, the Ratio in [2] amounted to 21; in assay [3], 0.3; in assay [4], 0.4; in assay [5], 64.

The record behind these values is ChEMBL document CHEMBL4368943 (J Med Chem, 2019).
